Screening results as filed in PubChem BioAssay.
PKA kinase inh – PKA (human) kinase inhibition; PKA Kemptide phosphorylation, Kinase-Glo ATP luminescence; inhibition, % at 6 µM; 65,000 tested, 0.1% active; AID 524;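 active = inhibition above the screen-wide mean inhibition plus 3 SD, cut at about 21% in these data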
mHtt clearance – mutant huntingtin protein clearance; HeLa Exon1htt(103Q)mCFP, aggregate imaging; zero = plate's median compound well; inhibition, % at 1.5 µM; 47,000 tested, 0.42% active;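 active = inhibition of aggregate fluorescence above about 70%, also judged a hit by eye on the cell image, limit read from the data, passing the limit was not always enough; inconclusive = no rule stated for this call; inactive = not judged a hit on image review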;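 also: cells exposed to compound for three days before fixation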
SF-1 act – activates the human nuclear receptor SF-1 | 65,000 tested, 1.9% active | CHO-K1 Gal4-SF-1 LBD luciferase reporter; % increase over DMSO SF-1-specific signal | AID 522 | activation, % at 10 µM | Q13285;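 active = activation above the mean activation of all tested compounds plus 3 SD, cut at about 50% in these data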
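Compound – one dose, 10 µM compound, 1% DMSO · Test system – transient Gal4-SF-1 LBD reporter, CHO-K1 · Input – 4,000 cells in each well · Read-out basis – percent activation relative to DMSO median and mock-transfected background · Replicates – single measurement per compound · Technique – steady-glow luciferase luminescence, read after 15 min reagent incubation · Timing – 20 h compound treatment, 37 °C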
JNK3 inh – blocks human JNK3 kinase activity; P53779; purified JNK3 kinase activity, HTS; inhibition, % at 8 µM; 60,000 tested, 0.61% active; in the data active = inhibition above about 17%
ROCK2 inh – ROCK2 (human) kinase inhibition | purified ROCK2, Kinase-Glo ATP depletion luminescence | inhibition, % at 6 µM | 60,000 tested, 0.35% active;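 active = inhibition above the screen-wide mean inhibition plus 3 SD, cut at about 18% in these data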
RORa activator – activators of human nuclear receptor RORA; CHO-K1 Gal4-RORA LBD luciferase reporter, luminescence; percent increase over mock-subtracted basal signal; P35398; activation, % at 10 µM; 65,000 tested, 1.5% active;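 active = activation above the mean of all tested compounds plus 3 SD, cut at about 49% in these data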
Large screens that a line does not name were inactive. Only some compounds are listed: those with a hit (about 2.9% of all), similar ones and a draw of the others.

CC(C)c1nnc(NC(=O)c2cnccn2)s1	SF-1 act 50.7
COc1ccc(NC(=O)CCCCn2c(=O)[nH]c3ccccc3c2=O)cc1	JNK3 inh 20.8
Cc1cc(NC(=O)c2oc3ccccc3c2C)ccc1-n1cnnn1	RORa activator 86.0 (no result: mHtt clearance)
O=C(Nc1ccc(Cl)cc1)N(Cc1cccs1)Cc1cccs1	none (no result: mHtt clearance, JNK3 inh, ROCK2 inh)
c1ccc(Nc2ccccc2Nc2ccccn2)nc1	JNK3 inh 42.6
COc1ccc2c(C)cc(N3CCOCC3)nc2c1	mHtt clearance 73.3 (no result: PKA kinase inh, SF-1 act, JNK3 inh, ROCK2 inh, RORa activator)
COC(=O)c1ccccc1NC(=O)NCc1cccnc1	JNK3 inh 24.5 (no result: mHtt clearance)
S=C(c1ccc(-c2ccccc2Cl)o1)N1CCOCC1	RORa activator 54.3 (no result: mHtt clearance)
COCCn1cnnc1SCC(=O)Nc1ccccc1C(=O)Nc1ccc2c(c1)OCO2	none
O=C(NCCN1CCOCC1)c1cc(-c2ccccc2)on1	none
CCCCNC(=O)c1cc(-c2ccc(OC)cc2)on1	RORa activator 59.0 (no result: mHtt clearance, JNK3 inh, ROCK2 inh)
O=C(Cc1ccccc1)Nc1ccc(C(=O)O)cc1	none (no result: mHtt clearance)
CC(C)(C)C(=O)CSc1nc2ncc(Br)cc2[nH]1	none (no result: mHtt clearance)
COc1ccc2c(c1)CCc1c(C(=O)N3CCCCCC3)noc1-2	SF-1 act 57
CCCN1C(=O)/C(=C2\SC(N3CCCCC3)=NC2=O)c2ccccc21	SF-1 act 81.3, RORa activator 64.9
O=C(Cc1ccccc1)Nc1ccc(CN2CCOCC2)cc1	RORa activator 56
Cc1nc(NC(=O)c2cc3c(s2)CCCCC3)sc1C(=O)N(C)C	SF-1 act 60 (no result: mHtt clearance)
COc1cccc(C(C(=O)NCc2ccco2)N(Cc2ccco2)C(=O)Cn2nnc3ccccc32)c1 (stereo unspecified)	mHtt clearance 80.0 (no result: PKA kinase inh, SF-1 act, JNK3 inh, ROCK2 inh, RORa activator)
N#C/C(=C\c1cccc(Cl)c1)c1n[nH]c(Cn2cncn2)n1	none (no result: PKA kinase inh, SF-1 act, JNK3 inh, ROCK2 inh, RORa activator)
COC(=O)c1cccc2c1-c1ccccc1/C2=N/O	JNK3 inh 53.5, ROCK2 inh 19.5 (no result: mHtt clearance)
CCCOc1ccc(OC(=O)c2ccc(Br)o2)cc1	none (no result: mHtt clearance)
S=c1[nH]nc(Cc2cccc3ccccc23)n1-c1ccccc1	none (no result: PKA kinase inh, SF-1 act, JNK3 inh, ROCK2 inh, RORa activator)
CCCCNC(=O)c1cc(-c2ccc(F)cc2)on1	RORa activator 72.5
Cc1ccc(C(=O)Nc2nc3ccccc3n2CCN2CCCC2)cc1	RORa activator 62 (no result: mHtt clearance)
COc1cc(C(=O)Nc2ccc3c(c2)OCO3)ccc1-n1cnnn1	none
O=C(CCc1ccccc1)Nc1ccc2c(c1)OCCO2	none (no result: PKA kinase inh, SF-1 act, JNK3 inh, ROCK2 inh, RORa activator)
COc1cccc(CC(=O)Nc2nccs2)c1	none (no result: mHtt clearance)
Cc1csc(NC(=O)c2cc3c(s2)CCC3)n1	none (no result: JNK3 inh, ROCK2 inh)
CN(CC(=O)N1CCc2ccccc21)S(=O)(=O)c1ccc(Br)s1	none (no result: mHtt clearance, JNK3 inh, ROCK2 inh)
O=C(Nc1ccc(N2CCN(C(=O)c3ccc(Cl)cc3)CC2)cc1)c1cc2ccccc2o1	none (no result: PKA kinase inh, SF-1 act, JNK3 inh, ROCK2 inh, RORa activator)
COC(=O)Nc1ccc(OCc2ccccc2)cc1	SF-1 act 72 (no result: mHtt clearance)
CC(C)CCN1CC(C(=O)N2CCN(c3ccc(F)cc3)CC2)CC1=O (stereo unspecified)	ROCK2 inh 129
Cc1ccc(Cn2c(NCCc3ccccc3)nc3c2c(=O)n(C)c(=O)n3C)cc1	mHtt clearance 71.2
O=C(NC1CCCCC1)/C(=N\O)c1ccccn1	none
COc1ccc(NC(=O)Nc2ccc3nccnc3c2)cc1	SF-1 act 51.0, RORa activator 57.2 (no result: mHtt clearance)
CCOC(=O)c1c(NC(=O)Cn2nnc(-c3ccc(Cl)cc3)n2)sc(CC)c1C	none (no result: PKA kinase inh, SF-1 act, JNK3 inh, ROCK2 inh, RORa activator)
COc1ccc(C2(O)CCN(C(=O)c3ccc4c(c3)OCO4)CC2)cc1	none (no result: mHtt clearance, JNK3 inh, ROCK2 inh)
COc1cccc(CNC(=O)c2ccccc2N)c1	mHtt clearance 81.5
Cc1ccc(NC(=O)c2nnn(-c3cc(C)cc(C)c3)c2N)cc1	SF-1 act 70, RORa activator 66
COc1ccc(-c2cn3c(C)c(C(=O)NC(C)(C)C)sc3n2)cc1	RORa activator 56.0 (no result: mHtt clearance)
Nc1nc(Nc2cccc(F)c2)nc2ccccc12	SF-1 act 67 (no result: mHtt clearance, JNK3 inh, ROCK2 inh)
COc1ccc(NC(=O)Nc2ccc(N(C)C)cc2)cc1	RORa activator 57.9 (no result: mHtt clearance)
O=C(Nc1ccccc1)c1cnc[nH]1	SF-1 act 56.8
CCOc1ccc(N2C(=O)c3ccccc3C2O)cc1 (stereo unspecified)	SF-1 act 69.4 (no result: mHtt clearance)
Cn1c(SCc2ccccc2)nnc1-c1ccc2c(c1)OCO2	RORa activator 54.9
COc1ccc(NC(=O)Nc2nccs2)cc1	mHtt clearance inconclusive, SF-1 act 73.2, RORa activator 64.3
Cc1ccccc1NC(=O)c1nc[nH]c1C(=O)NCc1ccccc1	JNK3 inh 20.6
O=C(/C=C/Nc1ccc(F)c(Cl)c1)c1ccco1	SF-1 act 55, RORa activator 62
O=C(NCCN1CCOCC1)c1cc(-c2cccs2)on1	RORa activator 67.5
O=C(CCCN1CCOCC1)c1ccc2c(c1)OCCO2	SF-1 act 55.7
CSc1cccc(NS(=O)(=O)c2ccc3c(c2)oc(=O)n3C)c1	none
COc1ccc2c(c1)CCc1c(C(=O)NCc3cccnc3)noc1-2	none
CCN1CCN(Cc2ccc(OCc3ccccc3)cc2)CC1	SF-1 act 56.7
CC(C)N(C(=O)CSc1nnnn1C1CCCC1)C(C)C	none
O=C1CC(C(=O)N2CCN(c3ccc(F)cc3)CC2)CN1CCc1ccccc1 (stereo unspecified)	none
CNC(=O)c1c(NC(=O)c2nc3ccccc3s2)sc2c1CCC2	mHtt clearance inconclusive, SF-1 act 72.5, RORa activator 96.0
Cc1csc(NC(=O)c2cnccn2)n1	none (no result: mHtt clearance)
CCC1S/C(=C(\C#N)C(N)=O)N(c2ccc(F)cc2)C1=O (stereo unspecified)	JNK3 inh 30.7
Cc1cc(C)c(NC2=NS(=O)(=O)c3ccccc32)c(C)c1	none (no result: PKA kinase inh, SF-1 act, JNK3 inh, ROCK2 inh, RORa activator)
CC(=NC1CCCC1)c1c(C)[nH]n(-c2nc3ccccc3s2)c1=O	SF-1 act 70.8
CCCc1nc(-c2ccc(-c3ccc(F)cc3)cc2)no1	SF-1 act 53.3
CCn1c(SC(=O)NC2CCCCC2)nnc1-c1cccs1	none
Cc1ccc(/C=c2/sc3n(c2=O)CCCN=3)o1	none (no result: PKA kinase inh, SF-1 act, JNK3 inh, ROCK2 inh, RORa activator)
Cc1cccc2cc(CN(Cc3ccccc3)C(=O)N3CCOCC3)c3nnnn3c12	none (no result: PKA kinase inh, SF-1 act, JNK3 inh, ROCK2 inh, RORa activator)
COc1cc(CC(=O)Nc2nccs2)cc(OC)c1OC	JNK3 inh 23.2 (no result: mHtt clearance)
CC(=O)Oc1c(S(=O)(=O)c2ccc(C)cc2)c(C)nn1-c1ccccc1	none (no result: mHtt clearance)
O=C(CCN1CCOCC1)c1ccc2c(c1)OCCO2	none (no result: PKA kinase inh, SF-1 act, JNK3 inh, ROCK2 inh, RORa activator)
CC1Cc2ccccc2N1C(=O)CSc1nnnn1C(C)C (stereo unspecified)	none (no result: PKA kinase inh, SF-1 act, JNK3 inh, ROCK2 inh, RORa activator)
CN1CCN(Cc2ccc(OCc3ccccc3)cc2)CC1	mHtt clearance inconclusive
Cc1ccc(-c2nc3ccc(C(=O)O)cc3nc2-c2ccc(C)cc2)cc1	none (no result: PKA kinase inh, SF-1 act, JNK3 inh, ROCK2 inh, RORa activator)
CCC1CCCCN1C(=O)Cn1c(=O)oc2ccccc21 (stereo unspecified)	none (no result: JNK3 inh, ROCK2 inh)
O=C(Nc1nc2ccccc2n1CCN1CCCCC1)C1CCCCC1	none (no result: PKA kinase inh, SF-1 act, JNK3 inh, ROCK2 inh, RORa activator)
O=c1/c(=C\c2ccc3c(c2)OCO3)sc2n1CCCN=2	RORa activator 55
CC1CCc2sc3c(c2C1)c1ncnn1c(=O)n3CC(=O)c1ccc(Br)cc1 (stereo unspecified)	none
O=C(c1ccc(Cl)c(F)c1F)N1CCOCC1	none (no result: PKA kinase inh, SF-1 act, JNK3 inh, ROCK2 inh, RORa activator)
